The results in this text go back to ChEMBL document CHEMBL1123311, “Synthesis and antitumor and antiviral properties of 5-halo- and 5-(trifluoromethyl)-2'-deoxyuridine 3',5'-cyclic monophosphates and neutral triesters” (1986).

≈ marks a conversion by molar mass, not a printed value. A value given as a limit tells only on which side of the number the result lay.

Test [1] concerns Vesicular stomatitis virus. Put plainly: Evaluation of antiviral activity against Vesicular stomatitis virus. The test is classed as functional. Summed up: (§1)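 Virus-induced cytopathogenicity scored in primary rabbit kidney cell cultures. Value is the minimum concentration reducing cytopathogenicity by 50%. Cytotoxicity on uninfected cells was read as the minimal concentration causing a microscopically detectable change in normal cell morphology, tested up to 400 μg/mL.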

Test [2] concerns the target Thymidylate synthase (Mus musculus) (UniProt P07607). Briefly: Compound was evaluated for the inhibition of L1210 Thymidylate synthase. Summed up: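 Thymidylate (dTMP) synthetase inhibition measured with a partially purified extract of L1210 cells as the enzyme source.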
Test [3] concerns Human alphaherpesvirus 2. Put plainly: Evaluation of antiviral activity against Herpes simplex virus type 2 (HSV-2) strain G. The test is classed as functional. Summed up: as §1
For test [4], the system named is Human alphaherpesvirus 2. Put plainly: Evaluation of antiviral activity against Herpes simplex virus type 2 (HSV-2) strain Lyons. Type of test: functional. The method in brief: as §1
Another test deals with Raji. Put plainly: Evaluation of antitumor activity against thymidine kinase deficient Raji cell line. Type of test: functional. Particulars: Homo sapiens, read-out: ID50 (the source's name).
The subject of test [5] is Human alphaherpesvirus 2. Put plainly: Evaluation of antiviral activity against Herpes simplex virus type 2 (HSV-2) strain 196. The test is classed as functional. Summed up:
as §1

For test [6], the system named is Human alphaherpesvirus 1. Put plainly: Evaluation of antiviral activity against Herpes simplex virus type 1 (HSV-1) strain F. Type of test: functional. The method in brief:
as §1

The subject of test [7] is L1210. Briefly: Evaluation of cytostatic activity by using antitumor assays against murine leukemia L1210 cells. The test is classed as functional. Particulars: Mus musculus, read-out: ID50 (the source's name).
In test [8] the test system is L1210. Put plainly: Evaluation of antitumor activity against mutant murine leukemia L1210 cells. Type of test: functional. Particulars: Mus musculus, read-out: ID50 (the source's name). Summed up:
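Proliferation of mutant murine leukemia L1210/BdUrd cells, selected from parental L1210/0 for growth in 260 μg/mL 5-bromo-2'-deoxyuridine. Value is the dose inhibiting proliferation by 50%.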

The test system of a further test is Vaccinia virus. Put plainly: Evaluation of antiviral activity against Vaccinia virus. Type of test: functional. Particulars: Orthopoxvirus vaccinia. Summed up: as §1
For test [9], the system named is Human alphaherpesvirus 1. Briefly: Evaluation of antiviral activity against Herpes simplex virus type 1 (HSV-1) strain KOS. The test is classed as functional. The method in brief:
as §1

Test [10] has as its system Human alphaherpesvirus 1. Briefly: Evaluation of antiviral activity against Herpes simplex virus type 1 (HSV-1) strain McIntyre. Type of test: functional. Summed up: as §1
For the next test, the species on record is Homo sapiens. Briefly: Evaluation for antitumor activity against human lymphoblast Raji cells. Type of test: functional. Particulars: for IC50: Homo sapiens, Raji, read-out: ID50 (the source's name).
Test [11] deals with Thymidylate synthase (Mus musculus) (UniProt P07607). Put plainly: Compound was evaluated for the inhibition of L1210 thymidylate synthetase (L1210 dTMP). The method in brief: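 Enzyme source was a partially purified extract of murine leukemia L1210 cells. The dTMP synthetase assay followed an earlier published method, and no reaction conditions are given here.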
Thymidylate synthase (Mus musculus), sequence (P07607 whole entry, looked up): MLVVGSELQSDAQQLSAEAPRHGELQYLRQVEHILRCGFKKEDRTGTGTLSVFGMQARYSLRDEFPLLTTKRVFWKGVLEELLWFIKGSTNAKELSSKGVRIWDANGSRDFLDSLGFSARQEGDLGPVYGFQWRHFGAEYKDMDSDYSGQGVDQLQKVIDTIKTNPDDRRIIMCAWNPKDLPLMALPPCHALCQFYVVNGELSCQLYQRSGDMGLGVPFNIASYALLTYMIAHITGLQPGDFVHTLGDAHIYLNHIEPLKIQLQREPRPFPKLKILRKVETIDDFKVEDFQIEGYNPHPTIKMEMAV

As to `N.O=c1[nH]c(=O)n([C@H]2C[C@@H]3O[PH](O)(O)OC[C@H]3O2)cc1I`, the MIC50 in [1] was > 400 µg/mL; in the test with Human alphaherpesvirus 2 [3] it was 10 µg/mL; with Human alphaherpesvirus 2 [4], 7 µg/mL; in the test on Human alphaherpesvirus 2 [5], 20 µg/mL; in the test on Human alphaherpesvirus 1 [6] it was 2 µg/mL; with Vaccinia virus, 2 µg/mL. Also, the figures for the MIC50 in the test with Human alphaherpesvirus 1 [9] and against Human alphaherpesvirus 1 [10] were 2 µg/mL and 7 µg/mL, respectively. In addition, the Ki/Km in [2] is > 355. Besides, the IC50 in the test with Raji is > 500 µg/mL; in the test with L1210 [7] it was ≥ 500 µg/mL; with L1210 [8], > 500 µg/mL; in the test listed under Homo sapiens, 54 µg/mL.

Consider `N.O=c1[nH]c(=O)n([C@H]2C[C@@H]3O[PH](O)(O)OC[C@H]3O2)cc1C(F)(F)F`, for which the MIC50 in [1] was > 400 µg/mL; against Human alphaherpesvirus 2 [3] it was 10 µg/mL; against Human alphaherpesvirus 2 [4], 10 µg/mL; against Human alphaherpesvirus 2 [5], 40 µg/mL; in the test on Human alphaherpesvirus 1 [6] it was 20 µg/mL; against Vaccinia virus, 0.4 µg/mL. Besides, the MIC50 against Human alphaherpesvirus 1 [9] and in the test with Human alphaherpesvirus 1 [10] was 10 µg/mL throughout. In test [2], this compound yielded a Ki/Km of 30.4. For the same compound, the IC50 is ≥ 500 µg/mL in the test with Raji, 0.116 µg/mL in the test with L1210 [7], 22 µg/mL in the test on L1210 [8] and 1.81 µg/mL in the test listed under Homo sapiens.

`O=c1[nH]c(=O)n([C@H]2C[C@H](O)[C@@H](CO)O2)cc1C(F)(F)F` [TRIFLURIDINE]: the MIC50 in test [1] is > 40 µg/mL; in the test on Human alphaherpesvirus 2 [3] it was 0.6 µg/mL (≈ 2.03 µM); in the test with Human alphaherpesvirus 2 [4], 1 µg/mL (≈ 3.38 µM); against Human alphaherpesvirus 2 [5], 1 µg/mL (≈ 3.38 µM); in the test with Human alphaherpesvirus 1 [6] it was 0.7 µg/mL (≈ 2.36 µM); against Vaccinia virus, 0.2 µg/mL (≈ 0.675 µM). Moreover, the MIC50 against Human alphaherpesvirus 1 [9] and with Human alphaherpesvirus 1 [10] was 0.7 µg/mL (≈ 2.36 µM) in each case. In addition, the IC50 in the test with Raji was 180 µg/mL (≈ 608 µM); in the test with L1210 [7], 0.006 µg/mL (≈ 0.0203 µM); in the test with L1210 [8], 47 µg/mL (≈ 159 µM); in the test listed under Homo sapiens it was 0.15 µg/mL (≈ 0.506 µM).

As for `O=c1[nH]c(=O)n([C@H]2C[C@@H]3OP(=O)(OCc4ccccc4)OC[C@H]3O2)cc1I` (stereo partly drawn), the MIC50 in [1] was > 200 µg/mL; against Human alphaherpesvirus 2 [3] it was 20 µg/mL (≈ 39.5 µM); against Human alphaherpesvirus 2 [4], 7 µg/mL (≈ 13.8 µM); in the test on Human alphaherpesvirus 2 [5] it was 70 µg/mL (≈ 138 µM); against Human alphaherpesvirus 1 [6] it was 7 µg/mL (≈ 13.8 µM); with Vaccinia virus, 2 µg/mL (≈ 3.95 µM). For the same compound, the MIC50 in the test on Human alphaherpesvirus 1 [9] and with Human alphaherpesvirus 1 [10] was 20 µg/mL (≈ 39.5 µM) each time. The IC50 in the test with Raji, in the test on L1210 [7], in the test with L1210 [8] and in the test listed under Homo sapiens was > 100 µg/mL in each case. This compound displayed an ID50 in the test listed under Homo sapiens of 69 µg/mL (≈ 136 µM).

Take `N.O=c1[nH]c(=O)n([C@H]2C[C@@H]3O[PH](O)(O)OC[C@H]3O2)cc1Br`: the MIC50 was > 400 µg/mL in test [1]; 2 µg/mL in the test on Human alphaherpesvirus 2 [3]; 2 µg/mL with Human alphaherpesvirus 2 [4]; 20 µg/mL with Human alphaherpesvirus 2 [5]; 2 µg/mL against Human alphaherpesvirus 1 [6]; 1 µg/mL in the test on Vaccinia virus. In addition, the MIC50 in the test on Human alphaherpesvirus 1 [9] and in the test on Human alphaherpesvirus 1 [10] was 2 µg/mL each time. Also, in test [2], the Ki/Km was > 354. Also, the IC50 in the test with Raji was > 1000 µg/mL; with L1210 [7], 457 µg/mL; in the test with L1210 [8], > 1000 µg/mL; in the test filed under Homo sapiens, 224 µg/mL.

Take `N.O=c1[nH]c(=O)n([C@H]2C[C@@H]3O[PH](O)(O)OC[C@H]3O2)cc1F`: the MIC50 was > 400 µg/mL in [1]; ≥ 300 µg/mL in the test with Human alphaherpesvirus 2 [3]; ≥ 200 µg/mL with Human alphaherpesvirus 2 [4]; ≥ 400 µg/mL with Human alphaherpesvirus 2 [5]; > 400 µg/mL with Human alphaherpesvirus 1 [6]; 1.5 µg/mL in the test with Vaccinia virus. Also, the MIC50 against Human alphaherpesvirus 1 [9] and in the test with Human alphaherpesvirus 1 [10] was > 400 µg/mL each time. Moreover, the IC50 with Raji stood at 19 µg/mL; in the test on L1210 [7] it was 0.06 µg/mL; in the test on L1210 [8], 7.4 µg/mL; in the test filed under Homo sapiens, 0.164 µg/mL. Besides, the Ki/Km in test [11] was 38.

With `O=c1[nH]c(=O)n([C@H]2C[C@H](O)[C@@H](COP(=O)(O)O)O2)cc1/C=C/Br`, the MIC50 in test [1] was > 400 µg/mL; in the test with Human alphaherpesvirus 2 [3], 20 µg/mL (≈ 48.4 µM); with Human alphaherpesvirus 2 [4] it was 100 µg/mL (≈ 242 µM); with Human alphaherpesvirus 2 [5] it was > 400 µg/mL; in the test with Human alphaherpesvirus 1 [6] it was 0.02 µg/mL (≈ 0.0484 µM); in the test on Vaccinia virus, 7 µg/mL (≈ 16.9 µM). Further, the MIC50 against Human alphaherpesvirus 1 [9] and in the test on Human alphaherpesvirus 1 [10] was 0.02 µg/mL (≈ 0.0484 µM) throughout.

For `O=c1[nH]c(=O)n([C@H]2C[C@H](O)[C@@H](COP(=O)(O)O)O2)cc1F` [5-FLUORODEOXYURIDYLATE], the MIC50 in [1] was > 200 µg/mL; with Human alphaherpesvirus 2 [3], 7 µg/mL (≈ 21.5 µM); in the test on Human alphaherpesvirus 2 [4], 20 µg/mL (≈ 61.3 µM); against Human alphaherpesvirus 2 [5], 100 µg/mL (≈ 307 µM); against Human alphaherpesvirus 1 [6], 10 µg/mL (≈ 30.7 µM); against Vaccinia virus it was 0.2 µg/mL (≈ 0.613 µM). Besides, the MIC50 against Human alphaherpesvirus 1 [9] and in the test with Human alphaherpesvirus 1 [10] was 10 µg/mL (≈ 30.7 µM) throughout. Further, the Ki/Km in test [2] came out at 0.018. Also, the IC50 with Raji is 2.41 µg/mL (≈ 7.39 µM); with L1210 [7] it was 0.003 µg/mL (≈ 0.0092 µM); with L1210 [8] it was 3 µg/mL (≈ 9.2 µM); in the test filed under Homo sapiens it was 0.013 µg/mL (≈ 0.0399 µM).
